Screening results as filed in PubChem BioAssay.
RanGTP-Impb inh – inhibitors of RanGTP-importin-beta interaction, primary screen, biochemical, FRET, CFP-Ran, YFP-importin-beta, homogeneous | Ran GTPase (GTP-bound) - importin-beta complex | inhibition, % (concentration not given with the values) | actives 1.1% (n = 300,000) | cell-free CFP-Ran/YFP-importin-beta FRET ratio | AID 2216, 2009;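 active = more than half of the replicate wells show a fall in the fluorescence ratio signal beyond about 16%, limit read from the data, passing the limit was not always enough; inconclusive = exactly half of the replicate wells pass the set limit; inactive = fewer than half of replicates pass the limit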;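 also: 0% = DMSO wells and 100% = Ran loaded with GDP instead of GTP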
Runt-CBFb FRET – inhibitors of RUNX1 Runt–CBFb binding, primary screen, biochemical, FRET, Cerulean-Runt, Venus-CBFb, uHTS; Runt-related transcription factor 1 (Homo sapiens) + Core-binding factor subunit beta …; Cerulean-Runt/Venus-CBFb FRET ratio 530/480, 1 h; inhibition, % at 20 µM; actives 0.46% (n = 220,000);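 active = inhibition over about 50% at 20 µM in the single-dose screen, limit read from the data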;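 also: 0% = DMSO wells and 100% = excess unlabeled CBFb competitor control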
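Assay system: Cerulean-Runt domain / Medium: Tris 50 mM pH 7.5, KCl, K2SO4, 0.01% BSA / Timing: protein complex preformed 1 h, compound exposure 1 h, room temperature, dark / Measured by: FRET, excitation 422 nm, emission at 530 and 480 nm / Evaluation: loss of energy transfer signal / Control set: 5 µM unlabeled CBFb as full-inhibition high control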
Hck Nef HTS – inhibitors of Nef-activated human Hck kinase, primary screen, biochemical, Z-Lyte FRET, 384-well, Hck-YEEI; Tyrosine-protein kinase HCK (Homo sapiens), P08631; Recombinant Hck-YEEI plus Nef, Z-Lyte FRET kinase assay; inhibition, % at 20 µM; actives 0.68% (n = 220,000); AID 463187, 2010;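 active = Hck-Nef kinase inhibition above about 50%, limit read from the data; inactive = inhibition below that limit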;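 also: 0% = DMSO with Hck plus Nef and 100% = Hck alone without Nef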
Target sequence (P08631 whole entry, looked up): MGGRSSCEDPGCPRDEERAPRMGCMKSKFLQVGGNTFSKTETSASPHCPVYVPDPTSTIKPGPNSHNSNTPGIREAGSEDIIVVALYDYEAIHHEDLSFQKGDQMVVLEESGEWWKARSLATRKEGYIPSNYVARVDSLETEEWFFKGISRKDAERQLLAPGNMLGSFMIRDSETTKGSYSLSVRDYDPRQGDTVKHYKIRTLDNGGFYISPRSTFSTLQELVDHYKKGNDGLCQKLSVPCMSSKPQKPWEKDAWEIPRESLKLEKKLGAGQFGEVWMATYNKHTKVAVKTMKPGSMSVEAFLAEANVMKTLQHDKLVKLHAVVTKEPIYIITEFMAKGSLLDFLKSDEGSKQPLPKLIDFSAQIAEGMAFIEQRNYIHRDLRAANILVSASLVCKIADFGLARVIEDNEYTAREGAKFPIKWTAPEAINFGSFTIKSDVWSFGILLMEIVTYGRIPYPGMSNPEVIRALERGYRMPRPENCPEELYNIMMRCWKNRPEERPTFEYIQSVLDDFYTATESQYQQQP
Runt-SMMHC FRET – inhibitors of RUNX1 Runt–CBFb-SMMHC binding, primary screen, biochemical, FRET, Cerulean-Runt, Venus-CBFb-SMMHC, uHTS. actives 0.74% (n = 220,000). AID 1434, 2008. Runt-related transcription factor 1 (Homo sapiens) + Core-binding factor subunit beta …. Cerulean-Runt/Venus-CBFb-SMMHC FRET ratio 530/480, 1 h. inhibition, % at 20 µM;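 active = mean inhibition across duplicate retests at 20 µM reaching about 50%, limit read from the data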;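 also: 0% = DMSO wells and 100% = wells with excess untagged CBFb-SMMHC; inhibitors lower the FRET ratio by blocking Runt binding to CBFb-SMMHC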
YIC FRET counter – YIC intramolecular FRET probe signal interference, dose response, counter-screen for RanGTP-importin-beta inhibitor project, biochemical, fluorescence FRET. actives 40% (n = 1,000). IC50, µM. AID 435026, 2010. Purified YIC probe, intramolecular FRET ratio YFP/CFP. shares compounds with RanGTP-Impb inh;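 active = fitted half-maximal inhibitory concentration no more than tenfold above the top dose tested; inconclusive = flat fit with 30 to 70% activity, or poor fit; inactive = half-maximal concentration beyond tenfold above the top dose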
Active calls of the source: *; i = inactive; ? = inconclusive; · = no result given. Rows were chosen to be rich in hits. Some 1.9% of all compounds tested hit in one or more screens of this group.

SMILES	RanGTP-Impb inh	Runt-CBFb FRET	Hck Nef HTS	Runt-SMMHC FRET	YIC FRET counter
CN(C)CCCNC(=S)N(CCCO)Cc1cc2cc3c(cc2[nH]c1=O)OCO3	3	·	·	·	·
Cc1cccc(OCC(=O)NNc2c3ccccc3nc3ccccc23)c1	33*	10	1	15	>50
COc1ccc(CNC(=O)C2CC(=O)N(C3CCCCC3)C2)cc1 (stereo unspecified)	21*	·	·	·	>50
O=C(Cc1ccccc1)NNc1c2ccccc2nc2ccccc12	34*	17	5	20	>50
Cc1cc(C)c(S(=O)(=O)NCc2csc(C)n2)c(C)c1	2	·	·	·	·
CC(=O)NS(=O)(=O)c1ccc(N2C(=O)c3ccccc3C2=O)cc1	20*	1	11	2	·
COCCN(C(=O)CSc1nnc(-c2ccc(C(C)(C)C)cc2)n1N)c1c(N)n(CC(C)C)c(=O)[nH]c1=O	-1	·	·	·	·
COc1cccc(NC(=O)N2CCCC2C(=O)NCc2ccc(Cl)cc2)c1 (stereo unspecified)	2	·	·	·	·
CCOC(=O)c1ccc(NC(=O)c2cccc3c2C(=O)N(CC2CCCO2)C3)cc1 (stereo unspecified)	3	·	·	·	·
CCn1c(SCc2nc(-c3ccccc3)no2)nnc1-c1cccs1	24*	-1	-1	1	>50
Cc1c(C=O)cnn1CCC(=O)O	23*	·	-9	·	>50
Cc1cccc(C(=O)Nc2ccccc2C(=O)NCc2ccco2)c1	2	·	·	·	·
CCOc1ccc(CCNC(=O)COC(=O)COc2ccccc2C)cc1OCC	-3	·	·	·	·
N#CCCN(C(=O)Nc1ccc(Cl)cc1)c1ccccc1	96*	-1	-9	-4	>50
O=C(Cc1n[nH]c(=O)c2ccccc12)NCc1ccccn1	23*	1	0	4	>50
CCOC(=O)c1c(NC(=O)c2ccc(S(=O)(=O)N3CCOCC3)cc2)sc2c1CCN(C(C)C)C2	7	·	·	·	·
Cc1n[nH]c(C)c1CCNC(=O)C1CCC(=O)N(Cc2ccccc2F)C1 (stereo unspecified)	0	·	·	·	·
NC(=O)CN(Cc1ccccc1)S(=O)(=O)c1ccc2c(c1)OCCO2	19*	·	·	·	>50
COc1ccc(-c2nc3ccc(C(=O)NCCCN4CCOCC4)cc3nc2-c2ccc(OC)cc2)cc1	21*	·	·	·	22*
CCOC(=O)c1c(NC(=O)CN2CCCc3ccccc32)sc(C(C)=O)c1C	21*	-2	1	-4	>50
CCc1c(C)c2ccc(OCC(=O)NCC3CCC(C(=O)O)CC3)c(C)c2oc1=O (stereo unspecified)	0	·	·	·	·
O=C(N/N=C/c1sc(N2CCOCC2)nc1-c1ccccc1)c1ccccc1O	6	0	7	13	·
COC(=O)c1sccc1NC(=O)c1csc(C)c1	19*	-1	0	6	>50
Oc1cccc(Nc2c3ccccc3nc3ccccc23)c1	50*	·	·	·	>50
O=C(NC1CCCCCC1)C(=S)NCCc1ccccc1	25*	20	28	-3	>50
SMILES	RanGTP-Impb inh	Runt-CBFb FRET	Hck Nef HTS	Runt-SMMHC FRET	YIC FRET counter
COc1ccc(OC)c2c1cc(C(=O)N[C@H](C(=O)N1CCC[C@H]1C(=O)O)C(C)C)n2C	5	·	·	·	·
O=C1/C(=C\c2ccccn2)SC(=S)N1c1ccc(S(=O)(=O)Nc2nccs2)cc1	11	18	28	-4	·
Cc1ccc(C)c(N2CCN(S(=O)(=O)c3ccc4c(c3)NC(=O)CC(=O)N4)CC2)c1	6	·	·	·	·
COc1ccc(CCn2c(C)nc3ccccc3c2=O)cc1OC	23*	2	21	-1	>50
COc1ccc(-c2ccc(NS(=O)(=O)c3cc([N+](=O)[O-])c(C)c([N+](=O)[O-])c3)cc2)nn1	0	·	·	·	·
Cc1cccn2c(=O)c3cc(C(=O)N4CCCc5ccccc54)n(C)c3nc12	·	·	13	·	·
Cc1cc(NCCCO)n2c(nc3ccccc32)c1C#N	56*	10	-17	39	·
CCc1nc(NCCN2CCOCC2)c(C#N)c2c1CCCC2	-2	0	-12	-5	·
Cc1sc2nc(SCC(=O)NCc3ccco3)n(-c3ccccc3)c(=O)c2c1C	23*	-2	2	-2	>50
Cc1cc(C(=O)OC(C)C(=O)N2CCc3ccccc32)ccc1[N+](=O)[O-] (stereo unspecified)	-3	·	·	·	·
CCn1c(SC(C)C(=O)Nc2nccs2)nnc1-c1ccncc1 (stereo unspecified)	-2	·	·	·	·
CC1CCC(NC(=O)CCS(=O)(=O)c2ccc3c(c2)CC(C)N3C(=O)C2CC2)CC1 (stereo unspecified)	7	·	·	·	·
c1ccc(-c2cn3nc(-c4ccccc4)cnc3n2)cc1	·	0	3	0	·
COCCOC(=O)C1=C(C)NC(=O)NC1c1cccc2ccccc12 (stereo unspecified)	22*	·	·	·	>50
CN(C(=O)CSc1nnc(-c2ccc(OC(F)F)cc2)n1N)C1CCS(=O)(=O)C1 (stereo unspecified)	4	·	·	·	·
CCN(CC)S(=O)(=O)c1ccc(NC(=O)c2cccc3c2C(=O)N(CCOC)C3)cc1	19*	-5	2	8	>50
CCc1cc(=O)oc2cc(C)cc(OCC(=O)NC(Cc3ccc(Cl)cc3)C(=O)O)c12 (stereo unspecified)	-9	·	·	·	·
COc1cc(/C=C(\C#N)C(=O)Nc2cccc3ncccc23)cc(OC)c1OC	36*	42	3	54	>50
CC(C)SCC(=O)Nc1ncc2c(n1)-c1ccccc1CC2	18*	7	31	18	3.5*
CN1CCCN(Cc2cccc3ccccc23)CC1	22*	·	·	·	>50
COC(=O)c1ccc2c(=O)n(CCN3CCOCC3)c(SCC(=O)C(C)(C)C)nc2c1	19*	0	0	-3	>50
COc1ccc(C(=O)O)cc1S(=O)(=O)N(C)C	26*	0	17	-1	>50
COc1nc(C)cc(C)c1S(=O)(=O)c1ccccc1C	-3	·	·	·	·
COC(=O)c1cc(C(=O)OC)[nH]n1	20*	2	15	-3	>50
CCc1ccccc1N(CC(=O)NCc1ccco1)C(=O)CCC(=O)Nc1nccs1	22*	·	·	·	>50
COc1ccc2cc(C(=O)N/N=C/c3sc4ccccc4c3O)ccc2c1	22*	-39	-9	-175	i
OCCN1CCN(c2nc(-c3ccccc3)c3cc(Cl)ccc3n2)CC1	18*	·	0	52*	24*
Nc1c(C(=O)Nc2nc3ccccc3s2)sc2nc(-c3cccs3)ccc12	-39	-2	5	-37	·
Cc1cccn2c(=O)c3cc(C(=O)N(C)C)n(C)c3nc12	-5	-11	23	-24	·
O=C(COC(=O)c1ccc([N+](=O)[O-])cc1Cl)Nc1cccnc1Cl	2	·	·	·	·
